This is an account of results in PMC9796681 (British Journal of Clinical Pharmacology, 2022).

The conditions of series [1]: one-compartment model; cited from earlier work.
The nature of series [2]: Population pharmacokinetic analysis. It counts as in vivo, human. A digest of the protocol: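 Healthy young subjects: single 80 mg dose, fasting, sampled predose to 102 h. Gout patients: 40-160 mg/day at steady state (≥7 days after dose change), up to four samples at 1–24 h post-dose. Plasma assayed by HPLC-fluorescence, LLQ 0.005 µg mL-1. Two-compartment model, first-order elimination; power covariate model normalised to median; shared random effect on availability (FVAR); food tested on ka and F.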

The conditions of series [3]: cited from earlier work.
The conditions of series [4]: two-compartment model; gouty; cited from earlier work.
Setting [5] is: single dose 80 mg, healthy subjects.

Values joined by “and” are separate entries in the source; they are usually repeats but may differ in a detail not shown here. Equal values may be shown once. “Also recorded” adds a separate entry of the source. Read-outs that look alike come from different tables or passages of the source.

Consider `Cc1nc(-c2ccc(OCC(C)C)c(C#N)c2)sc1C(=O)O` [febuxostat], for which the “ka, absorption rate constant” value in series [1] was 2.52 h⁻¹. Further, in series [2] (final model), the “BSV-CL/F, between-subject variability (coefficient of variation)” value was 13.6% and 13.6 (37.4) %; the “BSV-FVAR, common variability on oral availability” value is listed as 27.7 (21.2) %; the “BSV-Vc/F, between-subject variability (coefficient of variation)” value was 22% and 22.0 (35.4) %; the “BSV-Vp/F, between-subject variability (coefficient of variation)” value was 19.5% and 19.5 (58.2) %. For the same molecule, in series [2] (final model, body mass index, median 30.6 kg m^−2), the “Covariate BMI (ϴ 7), power exponent on Vc/F” value came out at 0.996. In series [2] (final model, fed status), the “Covariate food on ka” value is listed as −0.869 and the “Covariate food on oral availability” value is given as −0.667. Moreover, in series [2] (final model, fed versus fasted), the “reduction of absorption rate constant ka by food” value is 87% and the “reduction of oral availability (relative bioavailability) by food” value was 67%. Also, the “RUV-CV%, residual unexplained variability” value in series [2] (final model, proportional residual error) is listed as 39.9 (10.1) %. Moreover, in series [2] (final two-compartment model), the “absorption rate constant ka (ϴ 5), population mean” value was 3.6 h⁻¹ and 3.62 h⁻¹; the “apparent peripheral volume of distribution Vp/F (ϴ 4), population mean” value was 19.4 L; the “intercompartmental clearance Q (ϴ 3), population mean” value was 1.25 L/h. The Vd/F in series [2] (human, plasma, oral) is 32.8 L. Moreover, the “effect of mild and moderate hepatic impairment on the pharmacokinetics” value in series [3] (Child-Pugh class A and B) is recorded as “no effect; also recorded: did not affect”. Moreover, the CL/F in series [3] (Japanese subjects who had gout or were hyperuricaemic) was 9.9 L/h. The “reduction of apparent clearance by UGT polymorphisms” value in series [3] (UGT six and 28 variants) is listed as 22%. Moreover, the “ka, value assumed” value in series [3] (assumed by Hirai et al) is 2.18 h⁻¹. Besides, in series [3] (dosage interval 24 h), the “decline of plasma concentration over the dosage interval” value was “up to 100 fold”. The CL/F in series [3] (healthy African Americans) was 10.5 L/h. Also, the CL/F in series [3] (healthy Chinese subjects) is recorded as 5.3 Lh^−1. Moreover, the “effect of food on the extent of absorption (AUC0-48)” value in series [3] (healthy subjects, 48 h) was “negligible effect; also recorded: reduce the rate but not the extent of absorption”. In addition, in series [3] (healthy subjects), the “cleared by phase I metabolism (oxidation)” value is recorded as ~ 35%, the “cleared by phase II metabolism (glucuronidation)” value is reported as ~ 40%, the “febuxostat eliminated from plasma in the first 9 h post-dose” value was 81% and the “reduction in AUC0-24 with food” value is recorded as 20%. For the same molecule, in series [3] (healthy subjects), the “reduction in C max with food” value is given as 50%. In series [3] (setting [5]), the mean initial half-life is given as 2 h and the mean terminal half-life is given as 14 h. Moreover, in series [4], the “Residual CV” value is 71%; the “Vc/F, final estimate” value is 32.2 L; the “Vp/F, final estimate” value was 22.2 L; the “ka, absorption rate constant” value was 13 h⁻¹.
Consider `Cc1nc(-c2ccc(OCC(C)C)c(C#N)c2)sc1C(=O)O[C@@H]1O[C@H](C(=O)O)[C@@H](O)[C@H](O)[C@H]1O` [Febuxostat glucuronide], for which, in series [3] (published data), the “proportion of the febuxostat dose as glucuronide, excreted by the kidneys” value is on record as “about 40%”.

As usually defined, the Vd/F is the volume of distribution divided by bioavailability.
